For data set [1], the system named is TRPM8. To be noted: read-out: EC50 previously reported; CHO cells / mouse TRPM8; cited from earlier work.
Data set [2] concerns the target human TRPM8 (hTRPM8) (Homo sapiens, UniProt Q7Z2W7). It is filed as cell-based.
Data set [3] deals with human TRPA1 (Homo sapiens, UniProt O75762). Kind of data set: FLIPR Ca2+ flux assay. To be noted: for hTRPA1% activation: normalized to Emax of AITC (300 μM); for hTRPA1% inhibition: vs EC80 of AITC (10 μM). It is filed as cell-based. (In general: A change in cytosolic calcium serves as a functional read-out for many receptors and channels.)
Sequence of human TRPA1 (O75762 whole entry): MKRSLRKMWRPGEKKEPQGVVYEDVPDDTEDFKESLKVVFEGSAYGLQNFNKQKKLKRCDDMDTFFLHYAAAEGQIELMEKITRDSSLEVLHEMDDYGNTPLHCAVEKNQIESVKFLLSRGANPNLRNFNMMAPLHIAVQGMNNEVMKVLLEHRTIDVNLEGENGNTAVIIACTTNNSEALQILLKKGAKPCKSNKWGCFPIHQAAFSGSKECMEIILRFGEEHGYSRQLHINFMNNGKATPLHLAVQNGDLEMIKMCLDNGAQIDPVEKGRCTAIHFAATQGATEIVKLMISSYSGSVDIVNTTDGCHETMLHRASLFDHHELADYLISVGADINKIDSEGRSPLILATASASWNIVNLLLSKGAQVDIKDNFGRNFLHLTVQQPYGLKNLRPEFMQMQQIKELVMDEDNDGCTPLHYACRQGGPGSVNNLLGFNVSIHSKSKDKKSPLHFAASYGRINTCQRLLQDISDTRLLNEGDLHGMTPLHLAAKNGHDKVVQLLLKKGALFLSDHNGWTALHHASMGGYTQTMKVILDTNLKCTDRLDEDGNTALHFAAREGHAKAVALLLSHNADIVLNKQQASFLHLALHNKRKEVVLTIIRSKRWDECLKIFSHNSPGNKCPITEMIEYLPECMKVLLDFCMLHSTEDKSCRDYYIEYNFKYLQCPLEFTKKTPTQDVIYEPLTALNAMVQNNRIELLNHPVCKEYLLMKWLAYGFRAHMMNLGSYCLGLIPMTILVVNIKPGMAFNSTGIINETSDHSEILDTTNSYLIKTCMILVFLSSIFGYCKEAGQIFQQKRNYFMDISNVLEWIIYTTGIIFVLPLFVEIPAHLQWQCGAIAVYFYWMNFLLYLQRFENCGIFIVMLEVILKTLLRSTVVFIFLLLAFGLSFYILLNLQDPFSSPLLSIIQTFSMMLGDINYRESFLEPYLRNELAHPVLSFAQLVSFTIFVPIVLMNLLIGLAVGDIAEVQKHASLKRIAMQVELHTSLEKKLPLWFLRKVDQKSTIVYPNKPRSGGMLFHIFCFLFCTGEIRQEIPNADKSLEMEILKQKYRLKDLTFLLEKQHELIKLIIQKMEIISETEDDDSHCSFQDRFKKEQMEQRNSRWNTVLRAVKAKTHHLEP
The target in data set [4] is human TRPV1 (Homo sapiens, UniProt Q8NER1). Kind of data set: FLIPR Ca2+ flux assay. It is filed as cell-based. To be noted: for hTRPV1% activation: normalized to Emax of capsaicin (3 μM); for hTRPV1% inhibition: vs EC80 of capsaicin (0.1 μM).
Sequence of human TRPV1 (Q8NER1 whole entry): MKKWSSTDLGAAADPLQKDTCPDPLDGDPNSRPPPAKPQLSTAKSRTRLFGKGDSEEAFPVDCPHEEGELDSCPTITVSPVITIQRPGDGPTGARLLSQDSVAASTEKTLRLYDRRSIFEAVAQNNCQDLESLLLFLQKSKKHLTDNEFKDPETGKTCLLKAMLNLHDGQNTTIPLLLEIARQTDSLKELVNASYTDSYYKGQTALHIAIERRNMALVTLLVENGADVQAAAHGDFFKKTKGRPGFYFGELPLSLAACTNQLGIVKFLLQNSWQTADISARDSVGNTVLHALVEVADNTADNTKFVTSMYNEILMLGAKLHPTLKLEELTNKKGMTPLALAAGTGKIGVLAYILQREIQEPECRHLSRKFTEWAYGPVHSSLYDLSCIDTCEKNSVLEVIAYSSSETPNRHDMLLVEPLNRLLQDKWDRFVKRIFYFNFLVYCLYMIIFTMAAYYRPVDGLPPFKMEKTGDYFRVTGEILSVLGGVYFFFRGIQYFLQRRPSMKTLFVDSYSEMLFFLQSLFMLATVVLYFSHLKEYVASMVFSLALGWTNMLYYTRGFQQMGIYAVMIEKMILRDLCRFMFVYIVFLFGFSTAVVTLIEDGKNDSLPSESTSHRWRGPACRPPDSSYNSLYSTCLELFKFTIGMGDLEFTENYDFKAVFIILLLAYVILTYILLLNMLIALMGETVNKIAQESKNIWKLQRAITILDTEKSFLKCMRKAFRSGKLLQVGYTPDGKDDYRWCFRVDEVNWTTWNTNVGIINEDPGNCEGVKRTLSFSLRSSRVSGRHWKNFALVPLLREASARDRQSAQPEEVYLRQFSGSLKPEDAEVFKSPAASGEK
Data set [5] concerns TRPA1. The following applies: read-out: TRPA1 IC50; vs the effect of 80 μM AITC; cited from earlier work.
Data set [6] addresses human TRPM8 (Homo sapiens, UniProt Q7Z2W7). The following applies: cited from earlier work.
Data set [7] can be described thus: Metabolic stability in mouse liver microsomes. To be noted: male, CD-1, mouse. The format is in vitro ADME.
In data set [8] the test system is TRPM8. To be noted: read-out: IC50 (whole-cell patch clamp); cited from earlier work. On the technique in general: Patch clamp records ionic current or voltage across a cell membrane.
Data set [9] concerns icilin-induced WDS in mice. Kind of data set: Wet dog shakes. The format is in vivo.
Data set [10] has as its system Oxaliplatin (OXP)-induced cold allodynia in C57 mice. Kind of data set: Oxaliplatin-induced cold allodynia, acetone test. The format is in vivo. The method in brief:
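Male C57 mice received oxaliplatin (6 mg/kg) on days 1, 3 and 5, with saline and 5% mannitol given i.p., and were tested on day 7. Test compound (DMSO stock diluted in saline, 0.1–1 μg) was injected once into the right hind paw plantar surface. After about 30 min habituation on mesh, acetone-drop cold responses were followed over time. Mean ± SEM, n = 6; one-way ANOVA, Dunnett's.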

Setting [11] is: after single administration of 0.1 and 1 μg.

“Also recorded” adds a separate entry of the source. Read-outs that look alike come from different tables or passages of the source. Bounds are passed on as bounds.

Sequence of human TRPM8 (hTRPM8) (Q7Z2W7 whole entry): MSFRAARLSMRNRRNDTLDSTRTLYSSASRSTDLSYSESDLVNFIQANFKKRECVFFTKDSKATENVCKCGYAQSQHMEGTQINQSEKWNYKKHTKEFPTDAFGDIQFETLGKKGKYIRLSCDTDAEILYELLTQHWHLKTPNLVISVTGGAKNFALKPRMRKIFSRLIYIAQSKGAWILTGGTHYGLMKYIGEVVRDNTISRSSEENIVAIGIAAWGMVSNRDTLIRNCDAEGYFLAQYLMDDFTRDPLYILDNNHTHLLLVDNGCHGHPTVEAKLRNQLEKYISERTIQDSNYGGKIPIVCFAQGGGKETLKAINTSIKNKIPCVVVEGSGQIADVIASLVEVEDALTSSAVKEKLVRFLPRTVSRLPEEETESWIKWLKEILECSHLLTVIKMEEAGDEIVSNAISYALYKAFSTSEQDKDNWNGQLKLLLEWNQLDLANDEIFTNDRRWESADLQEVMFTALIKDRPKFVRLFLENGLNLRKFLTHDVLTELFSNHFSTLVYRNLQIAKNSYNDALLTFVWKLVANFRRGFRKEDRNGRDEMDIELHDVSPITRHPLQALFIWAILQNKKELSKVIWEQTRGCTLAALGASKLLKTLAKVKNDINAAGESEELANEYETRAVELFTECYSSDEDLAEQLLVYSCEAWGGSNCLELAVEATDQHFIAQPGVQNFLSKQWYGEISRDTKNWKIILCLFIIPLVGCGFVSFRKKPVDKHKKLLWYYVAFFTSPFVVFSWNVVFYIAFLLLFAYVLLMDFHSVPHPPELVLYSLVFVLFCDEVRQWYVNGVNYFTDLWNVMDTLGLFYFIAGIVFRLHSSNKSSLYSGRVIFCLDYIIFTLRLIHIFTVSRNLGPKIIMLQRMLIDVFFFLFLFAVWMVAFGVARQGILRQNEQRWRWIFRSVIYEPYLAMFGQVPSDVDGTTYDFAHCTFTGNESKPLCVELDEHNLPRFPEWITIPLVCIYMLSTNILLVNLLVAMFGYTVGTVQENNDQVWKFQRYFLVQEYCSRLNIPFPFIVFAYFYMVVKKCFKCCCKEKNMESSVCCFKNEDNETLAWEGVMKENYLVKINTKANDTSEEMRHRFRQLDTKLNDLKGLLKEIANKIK
Sequence of human TRPM8 (Q7Z2W7 whole entry): as above

As a reminder, the EC50 is the concentration giving half of the maximal effect. As for `O=C1NC(c2cccc([N+](=O)[O-])c2)=CCN1c1ccccc1O` [icilin, 3-(2-hydroxyphenyl)-6-(3-nitrophenyl)-3,4-dihydropyrimidin-2(1H)-one], in data set [1], the half-maximal effective concentration (EC50) is 0.12 to 0.2 µM.
For the molecule `O=C(NC1CCc2ccccc2C1)c1ccc(-c2ccccc2)cc1` (centres unmarked) [Compound 11, N-(1,2,3,4-Tetrahydronaphthalen-2-yl)-[1,1′-biphenyl]-4-carbox-amide], the “decrease of hTRPM8 potency (vs 10)” value in [2] (ratio of IC50 values) was 9 fold. Further, the hTRPA1% activation in [3] (concn tested 100 nM) is −0.1 ± 0.5%; in data set [3] (concn tested 1 μM), −0.8 ± 0.6%. Also, the hTRPA1% inhibition in [3] (concn tested 100 nM) is listed as 3 ± 6%; in data set [3] (concn tested 1 μM) it was 4 ± 1%. For the same molecule, the hTRPV1% activation in data set [4] (concn tested 100 nM) was −1.8 ± 0.9%; in data set [4] (concn tested 1 μM) it was −0.7 ± 1.5%. Further, the hTRPV1% inhibition in data set [4] (concn tested 100 nM) is reported as −3.1 ± 0.6%; in data set [4] (concn tested 1 μM), 13 ± 3%.
Regarding `O=C(NC1CCCc2ccccc21)c1ccc(-c2ccccc2)cc1` (centres unmarked) [Compound 9, N-(1,2,3,4-Tetrahydronaphthalen-1-yl)-[1,1′-biphenyl]-4-carbox-amide], in data set [2] (ratio of IC50 values), the “loss of potency vs 8” value is given as 3 fold.
Regarding `Cl.Cl.Cl.Cl.Cl.Cl.N.N.N.N.N.N.N.N.N.N.N.N.N.N.[O-2].[O-2].[Ru+3].[Ru+3].[Ru+4]` [ruthenium red, reference compound], the IC50 in data set [3] (read-out: TRPA1 IC50, vs AITC (10 μM)-activated [Ca2+]i release) is 0.162 ± 0.033 µM; in data set [5], 0.029 ± 0.006 µM.
On to `O=C(NC12CC3CC(CC(C3)C1)C2)c1ccc(-c2ccccc2)cc1` [Compound 15, N-(Adamantan-1-yl)-[1,1′-biphenyl]-4-carboxamide], for which the values for the hTRPA1% activation in data set [3] (concn tested 30 nM) and in [3] (concn tested 300 nM) were −2.6 ± 0.5% and −1.5 ± 0.4%, respectively. The hTRPV1% activation in [4] (concn tested 30 nM) is 1.0 ± 0.2%; in data set [4] (concn tested 300 nM) it was 1 ± 2%.
For `O=C(O)c1ccc(S(=O)(=O)N(Cc2ccc(OC(F)(F)F)cc2)c2ncc(C(F)(F)F)cc2Cl)cc1` [RQ-00203078], the IC50 in [6] (read-out: reported potency at hTRPM8) is under 0.01 µM.
In the case of `O=C(NC1CCCCCC1)c1ccc(-c2ccccc2)cc1` [Compound 5, N-Cycloheptyl-[1,1′-biphenyl]-4-Carboxamide], in [2] (ratio of IC50 values), the “improvement of hTRPM8 potency relative to 2” value is recorded as 8–9 fold. Besides, the hTRPA1% activation in data set [3] (concn tested 100 nM) turned out to be 0.1 ± 0.7%; in data set [3] (concn tested 1 μM), 0.8 ± 0.5%. The hTRPV1% activation turned out to be 0.0 ± 1.0% in data set [4] (concn tested 100 nM) and 0.6 ± 1.5% in data set [4] (concn tested 1 μM).
Regarding `O=C(NC1CCCCCCC1)c1ccc(-c2ccccc2)cc1` [Compound 7, N-Cyclooctyl-[1,1′-biphenyl]-4-carboxamide], the “improvement of hTRPM8 potency relative to 2” value in data set [2] (ratio of IC50 values) is listed as 8–9 fold. The results for the hTRPA1% activation in data set [3] (concn tested 100 nM) and in [3] (concn tested 1 μM) were −1.0 ± 0.1% and −1.5 ± 0.9%, respectively. Moreover, the hTRPV1% activation is −1.9 ± 0.7% in [4] (concn tested 100 nM) and −3.2 ± 0.6% in [4] (concn tested 1 μM).
On to `C[C@H](c1ccc(F)cc1)N(Cc1cccc(C(=O)O)c1)C(=O)c1cnc2ccccc2c1` [PF-05105679], for which the IC50 in data set [6] (read-out: human TRPM8 IC50, WS-12-mediated activation) is 0.181 ± 0.00721 µM; in data set [6] (read-out: human TRPM8 IC50, voltage-mediated activation), 0.103 ± 0.0294 µM.
Regarding `O=C(N[C@H]1CC[C@@H]2CCCC[C@@H]2C1)c1ccc(-c2ccccc2)cc1` (racemic) [Compound 12, N-((2SR,9RS,10SR)-Decahydronaphthalen-2-yl)-[1,1′-biphenyl]-4-carboxamide], the “higher potency than the diastereomeric mixture (10)” value in data set [2] (ratio of IC50 values) was found to be 4 fold. For the same molecule, the hTRPA1% activation is −2.3 ± 1.0% in data set [3] (concn tested 3 nM) and −2.1 ± 0.5% in [3] (concn tested 30 nM). The hTRPA1% inhibition is on record as −0.3 ± 3% in data set [3] (concn tested 3 nM) and 5 ± 9% in [3] (concn tested 30 nM). Also, the hTRPV1% activation in data set [4] (concn tested 3 nM) is reported as 2 ± 1%; in [4] (concn tested 30 nM), 3 ± 1%. For the same molecule, the results for the hTRPV1% inhibition in [4] (concn tested 3 nM) and in data set [4] (concn tested 30 nM) were −12 ± 3% and 1.0 ± 2%, respectively.
As usually defined, the microsomal CLint is a measure of how fast metabolising enzymes remove a compound, apart from limits set by blood flow. For `C[C@]12CC[C@H]3[C@@H](CCC4=CC(=O)CC[C@@]43C)[C@@H]1CC[C@@H]2O` [testosterone, reference compound], the microsomal CLint in data set [7] (microsomes) turned out to be 372 µL/min/mg.
For the molecule `COc1cc(CN(CCN)C(=O)OC(C)c2ccccc2)ccc1OCc1ccccc1` (centres unmarked) [PBMC], the IC50 in data set [8] was 0.0004 to 0.0006 µM.
Usually inhibition stands for the drop in the measured response relative to a control, in per cent. Regarding `O=C(NC1CCC2CCCCC2C1)c1ccc(-c2ccccc2)cc1` (centres unmarked) [Compound 10, N-(Decahydronaphthalen-2-yl)-[1,1′-biphenyl]-4-carboxamide], in data set [2] (ratio of IC50 values), the “enhancement of TRPM8 potency relative to 8” value is listed as 3500 fold. The “higher potency than cycloheptyl 5 and cyclooctyl 7” value in data set [2] (ratio of IC50 values) turned out to be 10 fold. Moreover, the values for the hTRPA1% activation in data set [3] (concn tested 10 nM) and in data set [3] (concn tested 100 nM) were 0.2 ± 0.4% and −1.1 ± 0.2%, respectively. Besides, in data set [4] (HEK293, read-out: hTRPV1% inhibition), the inhibition at 0.1 µM was 2 ± 3%. For the same molecule, the hTRPV1% activation in data set [4] (concn tested 10 nM) stood at 2.4 ± 0.8%; in [4] (concn tested 100 nM) it was 2.3 ± 0.9%.
Consider `O=C(NC1CCC2(CCCCC2)CC1)c1ccc(-c2ccccc2)cc1` [Compound 13, N-(Spiro[5.5]undecan-3-yl)-[1,1′-biphenyl]-4-carboxamide], for which the hTRPA1% activation in data set [3] (concn tested 100 nM) is 0.2 ± 0.5%; in [3] (concn tested 1 μM), −0.2 ± 1.1%. For the same molecule, the values for the hTRPV1% activation in data set [4] (concn tested 100 nM) and in [4] (concn tested 1 μM) were −1.0 ± 0.4% and 0.7 ± 0.2%, respectively.
On to `O=C(NC1CCC2(CCCC2)CC1)c1ccc(-c2ccccc2)cc1` [Compound 14, N-(Spiro[4.5]decan-8-yl)-[1,1′-biphenyl]-4-carboxamide], for which, in [2] (3 nM compound vs maximal (100 μM) menthol), the “effect on menthol-evoked TRPM8-mediated Ca2+ entry” value was “significantly (P < 0.01) reduce”. Moreover, the “effect on icilin-induced Ca2+ influx at higher concentrations” value in data set [2] (icilin 500 nM) is on record as “nearly abolishes”. Also, the figures for the hTRPA1% activation in data set [3] (concn tested 3 nM) and in data set [3] (concn tested 30 nM) were −0.8 ± 0.4% and 0.1 ± 1.2%, respectively. The hTRPV1% activation in [4] (concn tested 3 nM) is given as 1 ± 1%; in data set [4] (concn tested 30 nM) it was 1 ± 2%. In addition, the microsomal CLint at 1 μM in data set [7] (liver microsomes) was 45.5 µL/min/mg. For the same molecule, in data set [9] (50 mg/kg s.c., compared with gabapentin 25 mg/kg s.c.), the “inhibition of WDS at the highest dose” value is “efficacy comparable to that observed with a standard analgesic dose of gabapentin”. Besides, the “effect on icilin-triggered wet dog shakes” value in [9] (1, 30 and 50 mg/kg s.c. 30 min before icilin 10 mg/kg i.p., WDS counted over 30 min, n = 6) was “dose-dependently blocks; also recorded: marked, dose-dependent antinociceptive behavior”. Moreover, the “effect on OXP effects at 60 min” value in data set [10] (60 min after administration) is recorded as “significantly suppresses OXP effects”. Further, the “time at which attenuated cold allodynia is evident” value in data set [10] (setting [11]) was 15 min. Moreover, the “time of maximum inhibition of cold allodynia” value in data set [10] (setting [11]) was determined as 30 min.
As for `CC1CCC(C(C)C)C(NC(=O)c2ccc(-c3ccccc3)cc2)C1` (centres unmarked) [Compound 2, N-(2-Isopropyl-5-methylcyclohexyl)-[1,1′-biphenyl]-4-carboxamide], in data set [2] (ratio of IC50 values), the “increase of hTRPM8 activity relative to 1” value is given as 30 fold.

These data come from PMC7153518 (ACS chemical neuroscience, 2020).
